Test results reported in ChEMBL document CHEMBL4041475, “Novel 2-arylazoimidazole derivatives as inhibitors of Trypanosoma cruzi proliferation: Synthesis and evaluation of their biological activity” (Eur J Med Chem, 2017).
pIC50: −log10 of the molar value. Active and inactive are the calls of the source. The rule behind the calls is not given here.

Assays:
Trypanosoma cruzi [1] = assay: Trypanocidal activity against Trypanosoma cruzi TCC epimastigotes assessed as effect on parasite motility at 1 to 15 uM supplemented with fresh medium containing compound every 9 to 10 days measured on third week; type: functional
Summary of the method: (§1)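 TCC strain epimastigotes grown at 28 °C in Diamond medium with haemin and 10% FBS. Seeded at 10×10⁶/mL in duplicate with 1, 5, 10 or 15 μM compound, alongside untreated cultures. Counted daily in a haemocytometer. Every ~9–10 days, re-diluted to 5×10⁶/mL in fresh compound-containing medium to start a new round.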

Trypanosoma cruzi [2] = assay: Trypanocidal activity against Trypanosoma cruzi TCC epimastigotes assessed as maximal parasite density at 1 to 15 uM supplemented with fresh medium containing compound every 9 to 10 days measured on third week by haemocytometric method; type: functional; summary of the method: as §1
Trypanosoma cruzi [3] = assay: Trypanocidal activity against Trypanosoma cruzi RA tripamastigote bloodstream forms infected in Balb/c mouse assessed as mouse survival at 100 mg/kg, po administered on day 9 post infection for 5 consecutive days measured daily during compound dosing up to 45 days post infection; type: functional
Summary of the method: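 Male Balb/c mice (6–8 weeks, groups of six) were infected intraperitoneally with 100 bloodstream trypomastigotes harvested from CF1 mice. Oral dosing at 100 mg/kg/day for five consecutive days began once circulating parasites were confirmed microscopically, on day 9 p.i. Drugs were suspended in 0.1 M PBS (pH 7.2), prepared fresh daily; vehicle served as negative control. Mortality was recorded daily to 45 days p.i.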

Trypanosoma cruzi [4] = assay: Trypanocidal activity against Trypanosoma cruzi RA tripamastigote bloodstream forms infected in Balb/c mouse assessed as reduction in parasitaemia at 100 mg/kg, po administered on day 9 post infection for 5 consecutive days measured on day 35 post infection relative to control; type: functional
Summary of the method: (§2)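 Balb/c males, 6–8 weeks, groups of six, infected i.p. with 100 RA strain bloodstream trypomastigotes. Oral dosing for 5 consecutive days once parasites were circulating, in 0.1 M PBS pH 7.2, with vehicle as negative control. Tail-vein blood (5 μl) diluted 1:10 in NH₄Cl/Tris lysis buffer and counted in a haemocytometer every other day.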

Trypanosoma cruzi [5] = assay: Trypanocidal activity against Trypanosoma cruzi TCC epimastigotes assessed as effect on parasite viability at 1 to 15 uM supplemented with fresh medium containing compound every 9 to 10 days measured on third week by maximal parasite density; type: functional; summary of the method: as §1
Trypanosoma cruzi [6] = assay: Trypanocidal activity against Trypanosoma cruzi TCC epimastigotes assessed as parasite duplication time at 1 to 15 uM supplemented with fresh medium containing compound every 9 to 10 days measured on third week; type: functional; summary of the method: as §1
Trypanosoma cruzi [7] = assay: Trypanocidal activity against Trypanosoma cruzi TCC epimastigotes assessed as maximal parasite density at 15 uM measured after 9 to 10 days by haemocytometric method (reference value: 45 10^6/ml); type: functional; summary of the method: as §1
Trypanosoma cruzi [8] = assay: Trypanocidal activity against Trypanosoma cruzi TCC epimastigotes assessed as parasite duplication time at 15 uM measured after 9 to 10 days (reference value: 2 day); type: functional; summary of the method: as §1
Trypanosoma cruzi [9] = assay: Trypanocidal activity against Trypanosoma cruzi TCC epimastigotes at 1 to 15 uM supplemented with fresh medium containing compound every 9 to 10 days by haemocytometric method; type: functional; summary of the method: as §1
Trypanosoma cruzi [10] = assay: Trypanocidal activity against Trypanosoma cruzi RA tripamastigote bloodstream forms isolated from infected CF1 mouse blood after 24 hrs by haemocytometric method; type: functional
Summary of the method: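 RA strain bloodstream trypomastigotes taken from CF1 mouse blood at parasitaemia peak (day 5 p.i.) and diluted in medium to 1.5×10⁶/ml. Exposed in duplicate to 125–1000 μM compound at 4 °C for 24 h. Viable parasites counted in a haemocytometer; % lysis computed against untreated control. IC50 obtained from log %L against log concentration.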

Trypanosoma cruzi [11] = assay: Trypanocidal activity against Trypanosoma cruzi RA tripamastigote bloodstream forms infected in Balb/c mouse assessed as reduction in circulating parasite level in acute phase at 100 mg/kg, po administered on day 9 post infection for 5 consecutive days; type: functional, organism-based; summary of the method: as §2
[12] = Cytotoxicity against mouse RAW cells assessed as reduction in cell viability after 24 hrs by MTT assay; type: cell-based
Summary of the method: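 RAW cells, 1x10⁵ per well, exposed to 125–1000 μM compound for 24 h at 37 °C, 5% CO₂; MTT added at 1.5 mg/mL final for 4 h, formazan dissolved in 1% SDS/0.01 M HCl, absorbance at 540 nm. CC50 obtained by linear regression of log OD against log concentration. Run in duplicate.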

[13] = in the assay text read “day 18 post infection relative” for “day 35 post infection relative”

O=C(Cn1ccnc1[N+](=O)[O-])NCc1ccccc1 [BENZNIDAZOLE]
Activity (Trypanosoma cruzi [1]): Active
Activity (Trypanosoma cruzi [2]): Active
survival at 100 mg/kg (Trypanosoma cruzi [3]): 100%
Activity (Trypanosoma cruzi [4]): Active
Activity (Trypanosoma cruzi [5]): Active
Activity (Trypanosoma cruzi [6]): Active
Activity (Trypanosoma cruzi [7]): 25 ×10⁶ /ml
Time (Trypanosoma cruzi [8]): 3 days

COc1ccc(/N=N/c2nccn2CC(=O)N2CCOCC2)c([N+](=O)[O-])c1
Activity (Trypanosoma cruzi [9]): inactive

COc1ccc(/N=N/c2nccn2CC(=O)N2CCCCC2)c([N+](=O)[O-])c1
Activity (Trypanosoma cruzi [9]): inactive

O=C(Cn1ccnc1/N=N/c1ccc([N+](=O)[O-])cc1)N1CCCCC1
Activity (Trypanosoma cruzi [1]): Active
pIC50 (Trypanosoma cruzi [10]): 3.19
Activity (Trypanosoma cruzi [11]): Active
Activity (Trypanosoma cruzi [2]): 5 - 6 ×10⁶ /ml
survival at 100 mg/kg (Trypanosoma cruzi [3]): 67%
Activity (Trypanosoma cruzi [4]; [13]): 71%
CC50 at 24 h [12]: 206 µM
Activity (Trypanosoma cruzi [5]): Active
Time (Trypanosoma cruzi [6]): 9 to 12 days
Activity (Trypanosoma cruzi [7]): 20 ×10⁶ /ml
Time (Trypanosoma cruzi [8]): 4 days

O=C(Cn1ccnc1/N=N/c1ccc(C(F)(F)F)cc1)N1CCCCC1
Activity (Trypanosoma cruzi [1]): Active
pIC50 (Trypanosoma cruzi [10]): 2.97
Activity (Trypanosoma cruzi [11]): Active
Activity (Trypanosoma cruzi [2]): 5 - 6 ×10⁶ /ml
survival at 100 mg/kg (Trypanosoma cruzi [3]): 67%
Activity (Trypanosoma cruzi [4]; [13]): 60%
CC50 at 24 h [12]: 415 µM
Activity (Trypanosoma cruzi [5]): Active
Time (Trypanosoma cruzi [6]): 9 to 12 days

O=C(Cn1ccnc1/N=N/c1ccc([N+](=O)[O-])cc1)N1CCOCC1
Activity (Trypanosoma cruzi [9]): inactive

COc1ccc(/N=N/c2nccn2CC(=O)NC2CCCCC2)c([N+](=O)[O-])c1
Activity (Trypanosoma cruzi [9]): inactive

NC(CCCCNC(=O)Cn1ccnc1/N=N/c1ccc([N+](=O)[O-])cc1)C(=O)O (configuration not stated)
Activity (Trypanosoma cruzi [9]): inactive

O=C(Cn1ccnc1/N=N/c1ccc([N+](=O)[O-])cc1)NC1CCCCC1
Activity (Trypanosoma cruzi [9]): inactive

CN(C)c1ccc(C(=C2C=CC(=[N+](C)C)C=C2)c2ccc(N(C)C)cc2)cc1 [GENTIAN VIOLET]
pIC50 (Trypanosoma cruzi [10]): 5.55

O=C(Cn1ccnc1/N=N/c1ccc(Cl)c(Cl)c1)N1CCCC1
Activity (Trypanosoma cruzi [9]): inactive

O=C(Cn1ccnc1/N=N/c1ccc(C(F)(F)F)cc1)NC1CCCCC1
Activity (Trypanosoma cruzi [9]): inactive

O=C(Cn1ccnc1/N=N/c1ccc([N+](=O)[O-])cc1)N1CCCC1
Activity (Trypanosoma cruzi [9]): inactive

O=C(Cn1ccnc1/N=N/c1ccc(Cl)cc1)N1CCCCC1
Activity (Trypanosoma cruzi [9]): inactive

O=C(Cn1ccnc1/N=N/c1ccc(Cl)cc1)N1CCCC1
Activity (Trypanosoma cruzi [9]): inactive

O=C(Cn1ccnc1/N=N/c1ccc(C(F)(F)F)cc1)N1CCCC1
Activity (Trypanosoma cruzi [9]): inactive

O=C(Cn1ccnc1/N=N/c1ccc(C(F)(F)F)cc1)N1CCOCC1
Activity (Trypanosoma cruzi [9]): inactive
